Assay results reported in ChEMBL document CHEMBL1136004, “Ethyl (3S,4aR,6S,8aR)-6-(4-ethoxycar- bonylimidazol-1-ylmethyl)decahydroiso-quinoline-3-carboxylic ester: a prodrug of a GluR5 kainate receptor antagonist active in two animal models of acute migraine” (J Med Chem, 2002).

Tests used:
Glutamate receptor 1 = Glutamate receptor 1 (Homo sapiens, UniProt P42261); experiment: Ability to displace binding of [3H]AMPA to recombinant human Ionotropic glutamate receptor AMPA 1
Procedure, shortened: (§1)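 Radioligand displacement with [3H]AMPA on membranes from HEK 293 cells expressing the cloned human AMPA receptor subunit. Ki (μM) reported as the mean ± SEM of at least three determinations.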

Glutamate receptor 3 = Glutamate receptor 3 (Homo sapiens, UniProt P42263); experiment: Ability to displace binding of [3H]AMPA to recombinant human Ionotropic glutamate receptor AMPA 3; procedure, shortened: as §1
[1] = target: T1, Glutamate receptor ionotropic, kainate 2 (Homo sapiens, UniProt Q13002); experiment: Ability to displace binding of [3H]KA to recombinant human KA receptor Ionotropic glutamate receptor ionotropic kainate 2 expressed in EK 293 cell membranes
Procedure, shortened: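 Displacement of [3H]KA binding on membranes from HEK 293 cells expressing the recombinant human kainate receptor subunit. Ki (μM) given as the mean ± SEM from at least three determinations.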

[2] = target: T1, Glutamate receptor ionotropic, kainate 2; experiment: Ability to displace binding of [3H]KA to recombinant human KA receptor Ionotropic glutamate receptor ionotropic kainate 2
[3] = target: Glutamate receptor ionotropic, kainate 3 (Homo sapiens) (UniProt Q13003); experiment: Ability to displace binding of [3H]KA to recombinant human KA receptor Ionotropic glutamate receptor ionotropic kainate 3
[4] = target: Glutamate receptor ionotropic, kainate 1 (Homo sapiens) (UniProt P39086); experiment: Ability to displace binding of [3H]KA to recombinant human Ionotropic glutamate receptor ionotropic kainate 1
Glutamate receptor 4 = Glutamate receptor 4 (Homo sapiens, UniProt P48058); experiment: Ability to displace binding of [3H]AMPA to recombinant human Ionotropic glutamate receptor AMPA 4; procedure, shortened: as §1
[5] = Compound was administered orally 1 h prior to trigeminal stimulation and was evaluated for the decrease extravasation
Glutamate receptor 2 = Glutamate receptor 2 (Homo sapiens, UniProt P42262); experiment: Ability to displace binding of [3H]AMPA to recombinant human Ionotropic glutamate receptor AMPA 2
Chain of Glutamate receptor 2 (P42262 whole entry): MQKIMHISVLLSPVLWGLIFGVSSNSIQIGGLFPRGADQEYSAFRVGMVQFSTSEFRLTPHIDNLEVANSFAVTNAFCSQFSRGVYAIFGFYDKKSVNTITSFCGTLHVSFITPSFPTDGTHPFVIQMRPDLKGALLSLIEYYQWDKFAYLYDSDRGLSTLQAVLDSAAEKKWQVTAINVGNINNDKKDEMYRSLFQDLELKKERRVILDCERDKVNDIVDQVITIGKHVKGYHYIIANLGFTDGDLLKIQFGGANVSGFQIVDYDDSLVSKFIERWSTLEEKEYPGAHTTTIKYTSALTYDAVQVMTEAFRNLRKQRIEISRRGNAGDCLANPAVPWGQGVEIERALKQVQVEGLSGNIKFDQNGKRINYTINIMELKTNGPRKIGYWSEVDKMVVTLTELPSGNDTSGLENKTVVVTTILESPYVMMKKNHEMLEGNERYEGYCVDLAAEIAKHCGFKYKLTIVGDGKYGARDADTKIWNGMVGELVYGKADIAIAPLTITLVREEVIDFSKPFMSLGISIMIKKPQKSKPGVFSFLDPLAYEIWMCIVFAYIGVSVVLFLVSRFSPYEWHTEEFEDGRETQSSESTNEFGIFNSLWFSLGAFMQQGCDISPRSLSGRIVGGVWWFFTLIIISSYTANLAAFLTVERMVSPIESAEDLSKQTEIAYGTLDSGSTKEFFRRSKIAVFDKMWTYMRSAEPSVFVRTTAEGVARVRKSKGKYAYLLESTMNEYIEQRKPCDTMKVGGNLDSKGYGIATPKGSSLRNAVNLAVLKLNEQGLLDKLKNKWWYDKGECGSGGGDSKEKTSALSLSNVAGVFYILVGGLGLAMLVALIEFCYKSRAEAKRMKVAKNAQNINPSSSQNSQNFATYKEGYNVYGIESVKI

T1 sequence (Q13002 whole entry): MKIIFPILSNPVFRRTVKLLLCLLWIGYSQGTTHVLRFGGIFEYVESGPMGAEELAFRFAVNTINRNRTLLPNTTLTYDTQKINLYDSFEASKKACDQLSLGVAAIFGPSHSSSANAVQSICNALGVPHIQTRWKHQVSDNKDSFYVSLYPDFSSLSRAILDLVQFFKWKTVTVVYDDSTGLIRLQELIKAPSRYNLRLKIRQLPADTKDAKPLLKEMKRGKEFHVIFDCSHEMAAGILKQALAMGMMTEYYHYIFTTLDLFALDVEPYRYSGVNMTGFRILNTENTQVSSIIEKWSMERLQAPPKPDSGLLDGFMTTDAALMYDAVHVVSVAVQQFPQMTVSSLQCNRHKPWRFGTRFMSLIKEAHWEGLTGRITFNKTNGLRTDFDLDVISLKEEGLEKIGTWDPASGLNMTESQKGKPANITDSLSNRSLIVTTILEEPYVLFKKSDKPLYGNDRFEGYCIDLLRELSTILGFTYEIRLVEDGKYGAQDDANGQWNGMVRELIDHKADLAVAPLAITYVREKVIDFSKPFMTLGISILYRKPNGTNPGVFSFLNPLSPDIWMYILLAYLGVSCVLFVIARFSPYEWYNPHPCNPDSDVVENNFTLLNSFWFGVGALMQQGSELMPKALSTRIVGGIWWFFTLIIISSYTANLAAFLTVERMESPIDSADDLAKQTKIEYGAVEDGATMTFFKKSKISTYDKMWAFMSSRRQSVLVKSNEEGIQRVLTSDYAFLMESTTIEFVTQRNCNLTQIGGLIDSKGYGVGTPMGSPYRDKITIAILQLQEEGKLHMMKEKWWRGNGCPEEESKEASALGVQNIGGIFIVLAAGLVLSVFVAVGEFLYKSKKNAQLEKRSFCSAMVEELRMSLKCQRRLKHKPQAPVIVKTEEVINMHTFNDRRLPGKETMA
Chain of Glutamate receptor 1 (P42261 whole entry): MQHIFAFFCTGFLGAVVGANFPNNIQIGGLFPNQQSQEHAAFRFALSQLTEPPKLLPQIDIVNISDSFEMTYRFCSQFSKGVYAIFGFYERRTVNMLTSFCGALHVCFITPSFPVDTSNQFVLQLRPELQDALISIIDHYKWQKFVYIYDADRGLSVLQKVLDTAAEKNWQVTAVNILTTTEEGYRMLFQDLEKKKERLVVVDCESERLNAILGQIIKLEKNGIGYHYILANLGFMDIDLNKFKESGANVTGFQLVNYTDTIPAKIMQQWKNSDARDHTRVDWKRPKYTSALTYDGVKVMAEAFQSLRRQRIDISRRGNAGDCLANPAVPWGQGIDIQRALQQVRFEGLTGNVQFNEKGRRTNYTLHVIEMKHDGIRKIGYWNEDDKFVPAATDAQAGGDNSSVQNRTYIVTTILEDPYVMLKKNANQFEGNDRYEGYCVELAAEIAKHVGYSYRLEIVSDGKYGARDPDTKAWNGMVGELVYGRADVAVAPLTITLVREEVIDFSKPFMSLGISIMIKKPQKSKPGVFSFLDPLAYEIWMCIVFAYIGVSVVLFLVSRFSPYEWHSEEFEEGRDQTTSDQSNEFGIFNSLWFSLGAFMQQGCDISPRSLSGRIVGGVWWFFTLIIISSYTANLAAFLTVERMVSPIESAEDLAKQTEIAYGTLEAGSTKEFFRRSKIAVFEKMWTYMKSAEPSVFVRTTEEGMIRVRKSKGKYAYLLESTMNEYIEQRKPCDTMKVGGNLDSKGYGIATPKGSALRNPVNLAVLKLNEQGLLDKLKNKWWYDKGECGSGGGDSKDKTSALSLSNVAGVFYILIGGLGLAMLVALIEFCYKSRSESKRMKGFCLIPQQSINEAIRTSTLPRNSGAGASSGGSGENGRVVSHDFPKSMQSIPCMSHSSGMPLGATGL
Chain of Glutamate receptor 3 (P42263 whole entry): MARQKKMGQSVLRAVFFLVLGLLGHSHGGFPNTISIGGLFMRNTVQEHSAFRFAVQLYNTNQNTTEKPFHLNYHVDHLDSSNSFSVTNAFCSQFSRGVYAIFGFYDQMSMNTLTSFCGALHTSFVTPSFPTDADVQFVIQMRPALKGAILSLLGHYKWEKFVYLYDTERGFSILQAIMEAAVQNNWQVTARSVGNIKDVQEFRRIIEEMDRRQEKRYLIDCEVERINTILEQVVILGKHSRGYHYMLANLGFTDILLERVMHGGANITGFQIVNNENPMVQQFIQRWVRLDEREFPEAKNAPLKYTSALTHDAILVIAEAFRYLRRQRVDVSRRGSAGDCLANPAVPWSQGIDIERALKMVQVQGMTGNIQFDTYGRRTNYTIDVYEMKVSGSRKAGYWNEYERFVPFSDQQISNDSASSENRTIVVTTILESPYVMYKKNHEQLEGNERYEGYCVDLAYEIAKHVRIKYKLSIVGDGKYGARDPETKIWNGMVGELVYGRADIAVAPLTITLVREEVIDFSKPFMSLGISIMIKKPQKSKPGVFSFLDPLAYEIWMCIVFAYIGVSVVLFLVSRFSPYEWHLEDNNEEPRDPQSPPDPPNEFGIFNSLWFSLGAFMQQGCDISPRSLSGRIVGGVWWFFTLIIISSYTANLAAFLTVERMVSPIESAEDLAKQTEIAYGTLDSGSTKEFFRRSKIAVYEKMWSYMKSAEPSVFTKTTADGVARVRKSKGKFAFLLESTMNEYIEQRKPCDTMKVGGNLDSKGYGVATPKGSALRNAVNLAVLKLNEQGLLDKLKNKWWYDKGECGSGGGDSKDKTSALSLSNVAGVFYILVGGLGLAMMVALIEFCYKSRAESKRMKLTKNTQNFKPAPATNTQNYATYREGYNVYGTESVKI
Chain of Glutamate receptor 4 (P48058 whole entry): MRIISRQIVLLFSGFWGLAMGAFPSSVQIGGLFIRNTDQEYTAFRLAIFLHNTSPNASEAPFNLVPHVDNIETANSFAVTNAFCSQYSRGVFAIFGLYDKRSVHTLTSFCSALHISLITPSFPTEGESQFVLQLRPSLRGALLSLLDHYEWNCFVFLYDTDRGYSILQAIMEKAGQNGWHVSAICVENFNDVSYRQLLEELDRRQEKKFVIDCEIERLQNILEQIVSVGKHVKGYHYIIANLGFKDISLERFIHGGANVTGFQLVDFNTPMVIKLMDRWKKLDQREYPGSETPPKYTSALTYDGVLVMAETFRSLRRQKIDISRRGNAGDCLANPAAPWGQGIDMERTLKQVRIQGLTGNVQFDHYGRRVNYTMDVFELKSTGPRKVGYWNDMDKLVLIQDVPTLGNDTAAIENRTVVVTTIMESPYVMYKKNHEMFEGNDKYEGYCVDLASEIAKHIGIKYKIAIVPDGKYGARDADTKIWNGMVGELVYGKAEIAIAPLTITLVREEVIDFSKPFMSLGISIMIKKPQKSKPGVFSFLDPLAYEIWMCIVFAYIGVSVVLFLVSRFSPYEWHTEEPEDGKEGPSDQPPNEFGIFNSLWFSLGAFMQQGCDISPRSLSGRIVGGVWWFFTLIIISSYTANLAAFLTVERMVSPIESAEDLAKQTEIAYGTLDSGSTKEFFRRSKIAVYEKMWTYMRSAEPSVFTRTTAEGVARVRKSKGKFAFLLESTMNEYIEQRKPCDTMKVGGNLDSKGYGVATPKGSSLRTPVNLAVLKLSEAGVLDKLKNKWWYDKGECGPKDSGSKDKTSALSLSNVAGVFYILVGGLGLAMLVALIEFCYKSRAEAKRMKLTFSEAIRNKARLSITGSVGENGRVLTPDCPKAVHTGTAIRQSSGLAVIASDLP

SMILES: NS(=O)(=O)c1cccc2c1c([N+](=O)[O-])cc1nc(O)c(O)nc12 [NBQX]
- Ki (Glutamate receptor 1): 1.6 µM

SMILES: O=C(O)[C@@H]1C[C@H]2C[C@@H](CCc3nn[nH]n3)CC[C@H]2CN1 [TEZAMPANEL ANHYDROUS]
- Ki (Glutamate receptor 3): 32 µM
- Ki [1]: > 100 µM
- Ki [2]: > 100 µM
- Ki [3]: > 100 µM
- Ki [4]: 4.2 µM
- Ki (Glutamate receptor 1): 9.2 µM
- Ki (Glutamate receptor 4): 50 µM

SMILES: CN(C)CCc1c[nH]c2ccc(Cn3cncn3)cc12 [RIZATRIPTAN]
- ID50 [5]: 8 µg/kg

SMILES: O=C(O)c1cn(C[C@H]2CC[C@H]3CN[C@H](C(=O)O)C[C@H]3C2)cn1
- Ki (Glutamate receptor 3): 247 µM
- Ki [1]: 236 µM
- Ki (Glutamate receptor 2): 117 µM
- Ki [2]: > 1000 µM
- Ki [3]: 48.5 µM
- Ki [4]: 0.156 µM
- Ki (Glutamate receptor 1): 134 µM
- Ki (Glutamate receptor 4): 262 µM
